Sampled rows, rich in hits. Any-hit rate of the full collection: about 2.3%.
TRPC4 potent – TRPC4 (mouse) allosteric potentiation | Q9QUQ5 | HEK293 TRPC4beta/mu-opioid, DAMGO EC20, Fluo-4 Ca2+ flux; hits give high values | B-score at 10 µM | actives 0.42% (n = 310,000) | AID 2227;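 active = B-score of calcium response area above 5 SD of library B-scores, with initial fluorescence ratio within 5 SD of library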;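 also: B-score of integrated fluorescence ratio over time as area under calcium response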
Target sequence (Q9QUQ5 whole entry, looked up): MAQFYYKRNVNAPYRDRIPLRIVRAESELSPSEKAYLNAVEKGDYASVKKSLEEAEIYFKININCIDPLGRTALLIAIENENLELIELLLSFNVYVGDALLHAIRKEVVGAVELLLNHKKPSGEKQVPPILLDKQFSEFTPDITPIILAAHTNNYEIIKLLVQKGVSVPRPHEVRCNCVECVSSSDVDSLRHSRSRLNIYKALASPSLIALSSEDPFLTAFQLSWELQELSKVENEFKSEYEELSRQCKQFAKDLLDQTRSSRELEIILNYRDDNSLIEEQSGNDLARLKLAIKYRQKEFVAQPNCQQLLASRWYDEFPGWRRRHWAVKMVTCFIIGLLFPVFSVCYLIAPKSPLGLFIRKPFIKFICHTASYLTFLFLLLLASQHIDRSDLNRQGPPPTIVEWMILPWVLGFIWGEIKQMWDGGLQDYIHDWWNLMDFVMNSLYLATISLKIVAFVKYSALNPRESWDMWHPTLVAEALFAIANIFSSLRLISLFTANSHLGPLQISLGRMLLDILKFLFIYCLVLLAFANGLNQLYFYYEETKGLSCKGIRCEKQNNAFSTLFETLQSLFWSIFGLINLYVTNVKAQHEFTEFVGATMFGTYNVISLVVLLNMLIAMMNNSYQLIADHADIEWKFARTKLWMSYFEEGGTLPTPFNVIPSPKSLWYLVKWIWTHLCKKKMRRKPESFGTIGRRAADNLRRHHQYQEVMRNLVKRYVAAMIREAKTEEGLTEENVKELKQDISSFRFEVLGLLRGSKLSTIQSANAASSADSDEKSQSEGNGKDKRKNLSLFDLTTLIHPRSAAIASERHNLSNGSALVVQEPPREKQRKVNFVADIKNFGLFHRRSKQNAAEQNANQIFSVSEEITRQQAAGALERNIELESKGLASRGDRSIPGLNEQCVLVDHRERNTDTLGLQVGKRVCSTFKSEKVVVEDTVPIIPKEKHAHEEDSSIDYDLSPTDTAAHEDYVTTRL
TRPC6 activator – activates the mouse TRPC6 cation channel; Q61143; HEK293-TRPC6 membrane potential dye fluorescence; hits give high values; B-score at 10 µM; actives 0.13% (n = 310,000); AID 2550;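 active = B-score of the integrated fluorescence ratio above library mean plus 3 SD, and starting fluorescence ratio within library mean plus 5 SD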;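 also: higher score means more depolarization so channel activation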
TRPC6 inh – blocks the mouse TRPC6 cation channel; HEK293-TRPC6, membrane potential dye, ACh-evoked depolarization; hits give low values; AID 2553; B-score at 10 µM; actives 1.1% (n = 310,000);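 active = B-score under library mean minus 3 SD, initial fluorescence not abnormally high, positive integrated signal ratio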;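 also: B-score derived from integrated fluorescence ratio over the kinetic read; more negative B-score means stronger inhibition of depolarization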
TRPC4 inh – inhibitors of mouse TRPC4 channel | HEK293 TRPC4beta/mu-opioid, DAMGO-evoked Fluo4 calcium flux; hits give low values | AID 2247 | B-score at 10 µM | actives 0.39% (n = 300,000) | Q9QUQ5;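 active = B-score over 3 SD under the library average, no early fluorescence shift, positive overall ratio signal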
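System: stable TRPC4beta/mu-opioid receptor HEK293 cells; Dosing: single-point compound dosing; Measured by: Fluo4 Ca2+ flux fluorescence; Read-out basis: per-well B score of integrated baseline-normalized Fluo4 ratio.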
TRPC4 agonist – TRPC4 (mouse) channel activation. B-score at 10 µM. actives 0.49% (n = 310,000). HEK293 TRPC4beta/mu-opioid, Fluo4 calcium fluorescence; hits give high values. AID 2237. Q9QUQ5;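 active = B-score above 5 SD of library B-scores, and initial fluorescence ratio not above library mean plus 5 SD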;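 also: positive B-score marks a calcium rise read as TRPC4 activation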
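System: HEK293 cells stably co-expressing mouse TRPC4beta and mu-opioid receptor; Schedule: Fluo4 dye loading 45 min at room temperature, 110 s recording; Detection: Fluo4 fluorescence, kinetic; Evaluation: B-scored integrated calcium fluorescence ratio; Controls: buffer (low) and maximal DAMGO (high).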
TRPC4 spec 2 – second selectivity test of TRPC6 inhibitors: effect on mouse TRPC4; shares compounds with TRPC6 inh; HEK293 TRPC4/MOR, membrane potential dye fluorescence; channel activated by saturating DAMGO dose; inhibition, % at 10 µM; actives 42% (n = 920); AID 2776;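 active = compounds whose fluorescence signal differed from control wells by over 3 SD, either direction, in both duplicate plates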
TRPC4 spec – mouse TRPC4 off-target activity of TRPC6 inhibitors; HEK293 TRPC4/mu-opioid, membrane potential fluorescence; activity change, negative = inhibition, % at 10 µM; AID 2777; actives 61% (n = 920); shares compounds with TRPC6 inh;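 active = rise or fall in signal beyond 3 SD of buffer-only wells in both replicate plates, either sign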;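 also: integrated kinetic ratio of fluorescence range over baseline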
HEK293 MPD ctr 2-1 – parental HEK293 nonspecific activity of TRPC6 inhibitors, second screen. signal change vs control, % at 10 µM. actives 31% (n = 920). shares compounds with TRPC6 inh. parental HEK293 membrane potential dye fluorescence; maximal acetylcholine challenge after compound addition;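 active = membrane potential signal moving either way by over 3 SD of the maximum-effect control, in both duplicate plates, meaning non-specific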
HEK293 MPD ctr-1 – parental HEK293 nonspecific activity of TRPC6 inhibitors; shares compounds with TRPC6 inh; parental HEK293 membrane potential dye fluorescence; membrane potential signal change, % at 10 µM; actives 60% (n = 920);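 active = membrane potential signal shifting up or down by more than 3 SD of buffer-only wells, on both duplicate plates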
HEK293 MPD ctr-2 – parental HEK293 nonspecific activity of TRPC6 modulators. shares compounds with TRPC6 inh. membrane potential signal change, % at 10 µM. membrane potential dye fluorescence. actives 51% (n = 2,400). AID 488924;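 active = membrane potential signal moves up or down beyond 5 SD from buffer-only wells, on both duplicate plates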
HEK293 MPD ctr 2-2 – second counter-screen for TRPC6 modulators: effect in parental HEK293 cells | shares compounds with TRPC6 inh | inhibition, % at 10 µM | AID 488926 | actives 14% (n = 2,400) | membrane potential dye fluorescence; after compound, maximal acetylcholine stimulation;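 active = membrane potential signal drops by more than 5 SD from the mean control signal, in both duplicate plates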;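 also: plate controls were acetylcholine ECmax control wells for no effect and buffer only wells for full effect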
TRPC4/MOR mod – tests whether TRPC6 modulators also affect mouse TRPC4. shares compounds with TRPC6 inh. HEK293 TRPC4/mu-opioid, membrane potential fluorescence. percent change from control (negative = decrease, positive = increase), % at 10 µM. actives 69% (n = 2,400). AID 488927;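 active = membrane potential signal moved up or down beyond 5 SD of buffer control wells, in both duplicate plates, actives on both sides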;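 also: plate controls were assay buffer wells for no effect and DAMGO maximal-effect wells for full effect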
TRPC4 ctr inh 2 – second selectivity test of TRPC6 modulators against mouse TRPC4; HEK293 TRPC4/mu-opioid, membrane potential dye fluorescence; stimulated with maximal-effect DAMGO; actives 55% (n = 2,400); inhibition, % at 10 µM; shares compounds with TRPC6 inh;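 active = drop in membrane potential signal beyond 5 SD of the control wells in both duplicate plates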;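 also: TRPC4 counter screen for TRPC6 hits run under conditions tuned for TRPC6 not TRPC4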
TRPC6 inh conf – confirmation of mouse TRPC6 inhibitors; shares compounds with TRPC6 inh; HEK293-TRPC6, membrane potential dye, ACh-evoked depolarization; inhibition, % at 10 µM; actives 43% (n = 3,300);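 active = fluorescence ratio falls more than 5 SD below the full-stimulation control mean, in both duplicate runs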;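 also: integrated fluorescence ratio of peak minus minimum over baseline after agonist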
TRPC6 act conf – mouse TRPC6 activator confirmation; HEK293-TRPC6 membrane potential dye fluorescence, FDSS; AID 488961; activation, % at 10 µM; actives 11% (n = 2,800); shares compounds with TRPC6 inh;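 active = ratio signal rise beyond 5 SD above unstimulated control wells' mean, seen in both duplicate runs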;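 also: plate controls were buffer EC0 wells for no effect and acetylcholine ECmax response for full effect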
An asterisk follows results filed as active; i = inactive; · = no result shown; + = active, no number.

SMILES	TRPC4 potent	TRPC6 activator	TRPC6 inh	TRPC4 inh	TRPC4 agonist	HEK293 MPD ctr-2	HEK293 MPD ctr 2-2	TRPC4/MOR mod	TRPC4 ctr inh 2	TRPC6 inh conf	TRPC6 act conf	others
c1cncc(CNc2ncnc3sccc23)c1	i	28*	i	i	44*	i	i	i	i	i	i
Cc1nc2cc(-c3ccc(Cl)cc3)nn2c(NCCN(C)C)c1C	i	i	-6*	i	i	-89%*	i	-21%*	46%*	i	i
O=C(CCCC1=NS(=O)(=O)c2ccccc2N1)N1CCN(c2ccccc2)CC1	i	i	-5.7*	i	i	i	i	i	i	47%*	·
CCOC(=O)Cn1c(=N)n(CCOc2ccc(Br)cc2)c2ccccc21	i	i	-7.7*	i	i	·	·	·	·	55%*	i	TRPC4 spec 2=44%*;TRPC4 spec=0.5%*;HEK293 MPD ctr 2-1=i;HEK293 MPD ctr-1=3.0%*
CC(NC(=O)c1cc(S(=O)(=O)N2CCOCC2)cn1C)c1ccccc1 (stereo not given)	i	i	i	i	i	·	·	·	·	·	·
CCN(CC)CC#CCC(C)(c1ccccc1)c1ccccc1	i	i	-5*	i	i	142%*	i	36%*	i	i	·
CN1C(=O)c2cccc3c(N(C)C)ccc(c23)C1=O	i	19*	i	i	i	927%*	+	144%*	58%*	·	234%*
CCOc1ccccc1CN1CCNC(=O)C1CC(=O)N(C)CCC1CCOCC1 (stereo not given)	i	i	i	i	i	·	·	·	·	·	·
CCOC(=O)CC(=O)CSc1n[nH]c(=O)[nH]c1=O	i	i	i	i	i	·	·	·	·	·	·
COc1ccc2nc(C)cc(Nc3ccc(C(=O)O)cc3)c2c1	i	i	i	i	i	·	·	·	·	·	·
CCN(CC)S(=O)(=O)c1ccc(N2CCCC2)c(NC(=O)C2=COCCO2)c1	i	i	i	i	i	·	·	·	·	·	·
O=C(c1cccc(S(=O)(=O)N2CCCCCC2)c1)N1CCN(c2ccccc2)CC1	i	i	-5.2*	i	i	106%*	i	19%*	i	i	·
Cc1ccc(OCCCCN2CCC(C)CC2)c(Br)c1	i	i	i	i	i	·	·	·	·	·	·
COc1ccc(-c2nn(-c3ccccc3C)cc2CNC(C)Cn2cncn2)cc1F (stereo not given)	i	i	i	i	i	·	·	·	·	·	·
COC(=O)C1=CN(c2ccc(OC)cc2)C=C(C(=O)OC)C1c1cc(OC)c(OC)cc1OC	i	i	i	i	i	·	·	·	·	·	·
CCN(CC)c1ccc(/C=N/Nc2nc3ccccc3[nH]2)cc1	i	i	-7.7*	i	i	·	·	·	·	i	i	TRPC4 spec 2=43%*;TRPC4 spec=-18%*;HEK293 MPD ctr 2-1=i;HEK293 MPD ctr-1=-235%*
Nc1nc(N2CCCCC2)nc(N2CCCCC2)n1	i	i	i	i	i	·	·	·	·	·	·
COc1ccc2c(c1)C(C)=CC(C)(C)N2S(=O)(=O)c1ccc(NC(C)=O)cc1	i	14*	i	i	i	i	i	10%*	i	i	i
Cc1ccc2nc3c(cc(C(=O)NCCc4ccccc4)c(=N)n3CCCN3CCOCC3)c(=O)n2c1	i	i	-6*	i	i	i	i	i	54%*	i	i
Cc1cc(-c2ccc(C)c(S(=O)(=O)NCC3CCN(Cc4ccccc4F)CC3)c2)on1	i	i	-5*	i	i	i	i	i	76%*	36%*	i
O=C(Nc1cc([N+](=O)[O-])ccc1N1CCCC1)c1ccccc1	i	i	i	i	i	·	·	·	·	·	·
O=C(COc1ncnc2ccccc12)Nc1ccccc1[N+](=O)[O-]	i	i	i	i	i	·	·	·	·	·	·
CCOC(=O)CNC(=S)N(Cc1ccco1)Cc1ccccc1Cl	i	i	-5.8*	i	i	i	i	12%*	i	i	i
COC(=O)c1ccccc1OCC(=O)NC1CCCCC1	i	i	-5.3*	i	i	i	i	8.0%*	i	i	·
CCN(CC)C(=O)c1csc(Nc2ccc(C)cc2)n1	i	i	-5.8*	i	i	i	i	i	i	i	i
CCN(CC)CCNc1nc2c(c(=O)[nH]c(=O)n2C)n1CC(O)COc1ccc(Cl)cc1Cl (stereo not given)	i	i	-8.8*	i	i	-308%*	58%*	-56%*	35%*	42%*	i
CCN(CC(=O)Nc1ccc(NC(C)=O)cc1)C(=O)CCCc1nc2ccccc2c(=O)[nH]1	i	i	i	i	i	·	·	·	·	·	·
Cn1c(C(=O)NCCN2CCOCC2)cc2c(=O)n(C)c3ccccc3c21	i	i	i	i	i	·	·	·	·	·	·

Bioassay records as filed in PubChem.
